Compounds with a hit are over-represented: about 3.5% of the library has one in this group of screens.
RGS4 block: human RGS4 inhibition. HEK293 M3R/RGS4 inducible, Fluo-4 calcium flux; active compounds read high; triggered by carbachol at its EC20. 0.45% of 310,000 active. P49798. B-score at 10 µM;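 active = B-score, a plate-corrected calcium signal, over three deviations above library mean, with baseline fluorescence within five deviations of library mean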;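 note: RGS4 expression induced by doxycycline in cells with stable M3 receptor; B-score is computed from the integrated fluorescence ratio over baseline after carbachol; higher B-score means a larger calcium signal and so more RGS4 inhibition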
Target sequence (P49798 whole entry, looked up): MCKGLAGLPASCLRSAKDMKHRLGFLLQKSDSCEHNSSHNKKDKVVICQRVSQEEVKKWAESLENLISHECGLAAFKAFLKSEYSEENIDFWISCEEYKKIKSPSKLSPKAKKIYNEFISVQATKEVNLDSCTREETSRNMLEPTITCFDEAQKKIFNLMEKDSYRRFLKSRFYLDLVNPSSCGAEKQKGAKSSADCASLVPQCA
MrgX1 ag: human MrgX1 receptor agonism, primary screen | MrgX1-HEK293 cells, Fluo-4 calcium fluorescence, agonist mode; active compounds read high | B-score at 10 µM | 0.44% of 310,000 active;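 active = calcium response B-score plate-corrected fluorescence ratio at least 3 library SD, with starting fluorescence B-score inside 5 SD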
Target sequence (Q96LB2 whole entry, looked up): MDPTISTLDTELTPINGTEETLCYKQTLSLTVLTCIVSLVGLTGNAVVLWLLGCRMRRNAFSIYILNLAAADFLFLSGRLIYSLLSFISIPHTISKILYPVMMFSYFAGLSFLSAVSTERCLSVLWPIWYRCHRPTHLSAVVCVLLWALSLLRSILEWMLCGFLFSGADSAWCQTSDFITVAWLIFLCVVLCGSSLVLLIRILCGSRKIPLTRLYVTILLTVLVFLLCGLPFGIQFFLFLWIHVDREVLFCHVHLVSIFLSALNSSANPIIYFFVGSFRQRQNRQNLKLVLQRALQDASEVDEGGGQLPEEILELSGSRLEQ
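Material: MrgX1-expressing HEK293 cells / Dosing: compound as first of three additions / Incubation: overnight seeding, then 1 h dark dye loading / Signal: Fluo-4 NW calcium fluorescence / Evaluation: B-scored fluorescence response ratio / Benchmarks: positive and negative control wells on each plate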
RGS4 pot: potentiators or activators of RGS4. HEK293 M3R/inducible RGS4, carbachol calcium flux Fluo4; active compounds read low. B-score at 10 µM. 0.92% of 310,000 active;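 active = B-score of the integrated calcium signal more than 4 SD below the library mean, with starting fluorescence not abnormally high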;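 note: negative B-score means reduced calcium response which marks RGS4 activation or potentiation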
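Reagent: ECmax carbachol challenge; Test system: M3R-expressing HEK293 line, RGS4 induced by doxycycline; Schedule: overnight RGS4 induction, 30 min dye load 37 °C, 20 min compound RT; Detection: calcium dye Fluo4 fluorescence; Read-out: Agonist-evoked peak-minus-minimum fluorescence over baseline, integrated ratio, B score.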
MrgX1 allo act: allosterically activates human MrgX1 receptor signaling. Q96LB2. MrgX1-HEK293, Fluo-4 calcium flux, FDSS; active compounds read high. B-score at 10 µM. 0.63% of 310,000 active;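 active = plate-corrected calcium response at least 3 library SD above typical, normal starting fluorescence, not activating the receptor alone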;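 note: compound read alongside a low EC10 to EC30 dose of BAM8-22 agonist; peak minus trough fluorescence over baseline measured at the second addition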
MrgX1 antagonist: blocks BAM8-22 activation of human MrgX1 receptor; AID 588676; 1.3% of 310,000 active; B-score at 10 µM; MRGX1-HEK293 calcium flux, Fluo-4, BAM8-22 antagonism; active compounds read low;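 active = calcium-response B-score plate-corrected more than 3 library SD below zero, starting fluorescence within 5 deviations, no agonist response on first addition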;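 note: peak minus trough fluorescence over baseline after final BAM8-22 challenge near maximal dose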
Numbers stand for hits; 0 = inactive; - = not tested or not shown.

SMILES | RGS4 block | MrgX1 ag | RGS4 pot | MrgX1 allo act | MrgX1 antagonist
O=[N+]([O-])c1ccc(-n2nncc2-c2ccc(Cl)cc2)cc1 | 0 | 0 | 0 | 0 | -4.9
Cn1c(CCNC(=O)c2ccco2)nc2cc(NS(=O)(=O)c3ccccc3)ccc21 | 0 | 0 | 0 | 0 | 0
CCOc1cc(/C=C2/C(=N)N3C(=NC2=O)SN=C3S(C)(=O)=O)ccc1OC(=O)c1ccco1 | 0 | 0 | 0 | 12.7 | 0
CCCOP(=O)(c1ccc(N(C)C)cc1)C(Nc1ccccc1)c1ccc(N(C)C)cc1 (configuration not stated) | 0 | 0 | 0 | 0 | 0
Cc1cccc(OCc2nnc(SCC(=O)N(C(C)C)C(C)C)n2Cc2ccco2)c1C | 0 | 0 | 0 | 0 | 0
CC(C)(O)[C@H](O)COc1c2ccoc2cc2oc(=O)ccc12 | 0 | 0 | 0 | 0 | 0
C#CCOCCOCCOCCNc1nc(N2CCN(C(=O)CCCCCCCCCCNC(=O)[C@H]([C@@H](C)CC)n3cc(CCCCN=C(N)N)nn3)CC2)nc(N2CCN(C(=O)CCCCCCCCCCNC(=O)[C@H](CCCN=C(N)N)n3cc(C[C@@H](C)CC)nn3)CC2)n1 | - | 32.8 | - | 0 | 0
CC(C)C[C@H](NC(=O)c1nc[nH]c1C(=O)N[C@@H](CC(C)C)C(=O)OCc1ccccc1)C(=O)OCc1ccccc1 | 0 | 0 | 0 | 0 | 0
COC1=CC(=Cc2c(N)n3nc(CC(=O)N4CCCCC4)sc3nc2=O)C=C(OC)C1=O | 0 | 0 | 0 | 0 | 0
N#CC1=C(N)SC(N)=C(C#N)C1c1ccc(C(F)(F)F)cc1 | 0 | 0 | 0 | 0 | 0
Cc1ccc(-n2nc3c(c2NC(=O)c2ccc(OC(C)C)cc2)CS(=O)C3)cc1 (configuration not stated) | 0 | 0 | 0 | 0 | 0
O=C(COC(=O)/C=C/c1ccccc1)NCC1CCCO1 (configuration not stated) | 0 | 0 | 0 | 9.8 | 0
Fc1cccc(Cl)c1Cn1nnc2c(NCc3ccncc3)ncnc21 | 0 | 0 | 0 | 0 | 0
COc1cc(/C=C2\SC(=S)N(N(C)c3ccccc3)C2=O)ccc1O | 0 | 34 | 0 | 0 | 0
CCN(CC)CCCN1C=C2C(=O)C(C)(OC(=O)CCC(=O)OC)C(=O)C=C2C=C1C1CC1 (configuration not stated) | 0 | 0 | 0 | 0 | -5.49
O=[N+]([O-])c1ccc(OCCCCN2CCCCC2)cc1 | 0 | 0 | -7.6 | 0 | 0
CCOC(=O)CCCn1c(C)nc(=O)c(-c2ccccc2)c1C | 0 | 0 | 0 | 0 | 0
CCOc1ccc(CCNC(=O)C(C)n2nc(C)c3c(C)n(-c4ccccc4)nc3c2=O)cc1 (configuration not stated) | 0 | 0 | 0 | 0 | 0
CCCCn1c(=O)nc2n(-c3ccccc3C)c3ccccc3cc-2c1=O | 0 | 0 | -7.62 | 0 | 0
CC(/C=C1\SC(=S)N(NS(=O)(=O)c2ccccc2)C1=O)=C\c1ccccc1 | 0 | 0 | 0 | 0 | -8.8
Cc1cc(C)cc(NC(=O)N2CCN(Cc3ccc4c(c3)OCO4)CC2)c1 | 0 | 0 | 0 | 0 | 0
COC(=O)c1sccc1S(=O)(=O)Nc1ccc(N2CCCCC2)cc1 | 0 | 0 | 0 | 0 | 0
COc1ccc2ccccc2c1/C=N/NC(=O)c1nnn(-c2nonc2N)c1CN(C)C | 0 | 0 | 0 | 0 | 0
O=C(c1ccccc1[N+](=O)[O-])N1CC2C3C=CC(C3)C2C1 (configuration not stated) | 0 | 0 | -7.1 | 0 | 0
C/C(CCc1oc2ccc(Br)cc2c1-c1ccc(C)o1)=N/O | 0 | 0 | 0 | 0 | -6.3
SMILES | RGS4 block | MrgX1 ag | RGS4 pot | MrgX1 allo act | MrgX1 antagonist
COc1ccc(C2CC(=O)C(C=NCCN3CCN(C(=S)Nc4ccccc4)CC3)=C(O)C2)cc1OC (configuration not stated) | 0 | 0 | 0 | 0 | 0
Cc1cccc(CN2CCCC(C(=O)Nc3ccc(-c4cscn4)cc3)C2)c1 (configuration not stated) | 0 | 0 | -7.3 | 0 | 0
COc1cc(N2N=C(c3ccccc3)CC2c2ccccc2)c(C=O)cc1C=O (configuration not stated) | 0 | 0 | 0 | 0 | 0
O=C(N/N=C/c1ccc(Cl)c([N+](=O)[O-])c1)c1cnccn1 | 0 | 0 | 0 | 0 | -4.67
O=C(Nc1ccccc1-c1nnc(SCc2ccccc2)o1)c1ccccc1 | 0 | 0 | -7.4 | 0 | 0
CN(CCCOc1ccccc1F)Cc1ccccc1 | 0 | 0 | 0 | 0 | 0
C=CCN1C(=O)N/C(=C/c2ccc(N3CCOCC3)o2)C1=O | 0 | 0 | 0 | 0 | -5.1
C#CCN1C(=O)S/C(=C/c2cc(C)n(CC)c2C)C1=O | 0 | 0 | 0 | 0 | 0
Cc1ccccc1OCC(=O)Nc1ccc(N2CCN(C)CC2)c(Cl)c1 | 0 | 0 | -7.9 | 0 | 0
O=C(c1ccco1)N1CCN(c2ncnc3sc4c(c23)CCC4)CC1 | 0 | 0 | -7.15 | 0 | 0
COc1ccc(C(=O)NCc2ccc3c(c2)OCO3)c(OC)c1 | 0 | 0 | 0 | 0 | 0
C#CCOCCOCCOCCNc1nc(N2CCN(C(=O)CCCCCCCCCCNC(=O)Cn3cc(CCCCCN)nn3)CC2)nc(N2CCN(C(=O)CCCCCCCCCCNC(=O)[C@H](CO)n3cc(CCCCCN)nn3)CC2)n1 | - | 0 | - | 0 | 0
Cn1c(=O)oc2cc(S(=O)(=O)N3CCCC3)ccc21 | 0 | 0 | 0 | 0 | 0
CCOC(=O)N1CCN(S(=O)(=O)c2ccc(C(=O)N(CCCN(C)C)c3nc4cc(OC)ccc4s3)cc2)CC1 | 0 | 0 | -7.6 | 0 | 0
S=C(S)N1CCCC1 | - | 0 | - | 0 | 0
CCOc1cc(/C=N/NC(=O)Cn2nc([N+](=O)[O-])cc2C)ccc1OCc1ccc(F)cc1 | 0 | 0 | 0 | 0 | -4.88
Cc1ccc(NC(=O)Nc2cccc([N+](=O)[O-])c2)cc1F | 0 | 0 | 0 | 0 | -6.1
Cc1ccc(OCC(=O)NNC(=S)NC(=O)C2CCCCC2)c(C)c1 | 0 | 48.5 | -7.09 | 0 | 0
O=C1CSC(=Nc2ccccc2[N+](=O)[O-])N1 | 0 | 0 | 0 | 0 | -4.6
N/C(=N\OC(=O)c1cccs1)C1(c2ccc(Cl)cc2Cl)CC1 | 0 | 0 | 0 | 14 | 0
N=C1/C(=C\c2ccc(SCc3ccccc3)o2)C(=O)N=C2SC(CC(=O)N3CCOCC3)=NN12 | 0 | 0 | 0 | 0 | 0
NC(=O)Cn1nc([N+](=O)[O-])nc1Oc1ccccc1C(=O)N1CCOCC1 | 0 | 0 | 0 | 0 | -4.57
Cc1cc(C2=NNC(=NCCc3ccccc3)SC2)c(C)n1CC1CCCO1 (configuration not stated) | 0 | 45 | 0 | 0 | 0
CCOc1ccccc1/C=N/OCC(=O)NCc1ccc(F)cc1 | 0 | 0 | 0 | 0 | 0
Cc1ccc(S(=O)(=O)NNC(=O)Nc2ccc([N+](=O)[O-])cc2)c(C)c1 | 0 | 0 | 0 | 0 | 0
O=C(NCCCN1CCN(Cc2ccccc2)CC1)c1nnc(Cc2c(F)cccc2Cl)o1 | 0 | 0 | 0 | 0 | -4.7
CCCN(CCC)CCNC(=O)c1cc2c(-c3ccc(Cl)cc3)nn(C)c2s1 | 0 | 0 | -7.16 | 0 | 0
CCCC[C@H](CN[C@@H](CNC)[C@H](C)CC)NCCC12CCC(CC1)C2 | 0 | 0 | 0 | 0 | 0
Cc1onc(-c2ccccc2)c1C(=O)NC(=S)NNC(=O)c1ccncc1 | 0 | 0 | 0 | 0 | 0
O=[N+]([O-])c1ccc(OCC(O)CN(C2CCCCC2)C2CCCCC2)cc1 (configuration not stated) | 0 | 0 | 0 | 0 | 0

Bioassay records (PubChem)
